In ChEMBL document CHEMBL1139179, “5-Alkynyl-2'-deoxyuridines: chromatography-free synthesis and cytotoxicity evaluation against human breast cancer cells” (Bioorg Med Chem, 2007):

Tests used:
MDA-MB-231 = test: Cytotoxicity against human MDA-MB-231 cells after 72 hrs; assay type: functional, cell-based; settings: MDA-MB-231, 72 h
How it was run: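 MDA-MB-231 cells (100 μL at 5000 cells/mL) grown 72 h at 37 °C, 5% CO2, then given graded concentrations (six replicates) for a further 72 h. Glutardialdehyde fixation, 0.02 M crystal violet staining, 70% ethanol elution, absorbance at 590 nm. A day-0 biomass plate was subtracted and the control taken as 100%. IC50 is 50% proliferation inhibition, mean of at least two independent runs.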

MCF7 [1] = test: Cytotoxicity against human MCF7 cells after 96 hrs; settings: MCF7, 96 h
MCF7 [2] = test: Cytotoxicity against human MCF7 cells after 72 hrs; assay type: functional, cell-based; settings: MCF7, 72 h

Row | Structure (SMILES) | IC50 (MDA-MB-231) | IC50 (MCF7 [1]) | IC50 (MCF7 [2])
1 | C#Cc1cn([C@H]2C[C@H](O)[C@@H](CO)O2)c(=O)[nH]c1=O | 4.4 µM | 0.4 µM | –
2 | C[Si](C)(C)C#Cc1cn([C@H]2C[C@H](O)[C@@H](CO)O2)c(=O)[nH]c1=O | 4.2 µM | 1.6 µM | –
3 | O=c1[nH]c(=O)n([C@H]2C[C@H](O)[C@@H](CO)O2)cc1C#CC1CC1 | > 50 µM | > 50 µM | –
4 | Cc1ccc(C#Cc2cn([C@H]3C[C@H](O)[C@@H](CO)O3)c(=O)[nH]c2=O)cc1 | > 50 µM | – | 0.9 µM
5 | CCCCCc1ccc(C#Cc2cn([C@H]3C[C@H](O)[C@@H](CO)O3)c(=O)[nH]c2=O)cc1 | 29.2 µM | 37 µM | –
6 | CCCC#Cc1cn([C@H]2C[C@H](O)[C@@H](CO)O2)c(=O)[nH]c1=O | > 50 µM | > 50 µM | –
7 | O=c1[nH]c(=O)n([C@H]2C[C@H](O)[C@@H](CO)O2)cc1C#CC1(O)CCCCC1 | > 50 µM | > 50 µM | –
8 | CC(C)(C)c1ccc(C#Cc2cn([C@H]3C[C@H](O)[C@@H](CO)O3)c(=O)[nH]c2=O)cc1 | > 50 µM | 9.5 µM | –
9 | O=c1[nH]cc(F)c(=O)[nH]1 [FLUOROURACIL] | 9.6 µM | – | 4.8 µM
